# Test results: article PMC4207547 (Journal of Medicinal Chemistry, 2014)
# Entries after “also recorded” stand apart in the source; their conditions may differ.
# Tests used:
# CXCR2 [1] = biological target: T1, CXCR2 (Homo sapiens, UniProt P25025); experiment: Competition [125I]-CXCL8 binding assay, HEK293-hCXCR2 membranes; conditions: up to 10 μM compound, 25 pM radioligand
# T1 sequence (P25025 1-360): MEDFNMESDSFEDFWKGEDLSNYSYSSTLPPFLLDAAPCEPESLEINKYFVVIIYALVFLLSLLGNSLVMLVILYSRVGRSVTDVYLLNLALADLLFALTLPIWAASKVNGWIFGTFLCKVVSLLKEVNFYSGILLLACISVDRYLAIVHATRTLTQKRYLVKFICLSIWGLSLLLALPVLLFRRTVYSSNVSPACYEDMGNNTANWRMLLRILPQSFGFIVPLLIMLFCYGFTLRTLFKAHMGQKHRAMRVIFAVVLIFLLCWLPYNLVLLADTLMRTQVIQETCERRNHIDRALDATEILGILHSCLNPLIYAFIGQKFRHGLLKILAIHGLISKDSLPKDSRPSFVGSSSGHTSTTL
# CXCR1 and CXCR2 = experiment: CXCL8-stimulated Ca2+ flux in hPMNs; type: cell-based, human; conditions: 1 μM compound
# Procedure, shortened: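 Human PMNs isolated from blood by dextran sedimentation, Histopaque 1077 gradient and hypotonic red-cell lysis (>95% pure, >98% viable). Cells loaded with FLIPR Calcium 3 dye in Ca2+/Mg2+-free HBSS with 10 mM HEPES plus test compound or DMSO (1% final), 37 °C, 30 min. They were then pelleted and resuspended in HBSS with Ca2+/Mg2+, and compound was re-added at the same concentration. Fluorescence was read at 10^5 cells/well: 15 s basal, then agonist injected.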
# PAF-induced Ca2+ flux = PAF-induced Ca2+ flux in hPMNs; type: cell-based, human; conditions: for effect on PAF-induced Ca2+ flux, in words: hPMNs, concentrations up to 5 μM
# C5a-induced Ca2+ flux = C5a-induced Ca2+ flux in hPMNs; type: cell-based, human; conditions: for effect on C5a-induced Ca2+ flux, in words: hPMNs, concentrations up to 5 μM
# Procedure, shortened: (§1)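 Human PMNs were isolated from healthy donor blood by dextran sedimentation, Histopaque 1077 gradient and hypotonic red cell lysis (>95% pure, >98% viable). Cells were dye-loaded (FLIPR Calcium 3) in Ca/Mg-free HBSS with 10 mM HEPES plus test compound or 1% DMSO for 30 min at 37 °C. They were then resuspended in HBSS+ with compound re-added, at 10^5 cells/well. Agonist final: C5a 50 nM, fMLF 10 nM. Fluorescence (ex 485/em 525 nm) was read every 5 s for 240–500 s at room temperature, max–min as % of DMSO control.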
# [2] = test system: CXCR2-mediated phosphorylation of ERK1/2; experiment: CXCL8-induced ERK1/2 phosphorylation in HEK293 cells expressing CXCR2; type: cell-based, human; conditions: 10 μM compound, CXCL8 100 ng/mL, 0–30 min
# Procedure, shortened: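 G418-selected HEK293 pool stably expressing human CXCR2, 5 × 10^6 cells per 60 mm plate. […] Lysis was at 0, 5, 15 and 30 min in SDS/deoxycholate/Triton buffer with PMSF, aprotinin and leupeptin. Phospho-ERK1/2 and total ERK1/2 were detected by Western blot.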
# fMLF-induced Ca2+ flux = fMLF-induced Ca2+ flux in hPMNs; type: cell-based, human; conditions: for effect on fMLF-induced Ca2+ flux, in words: hPMNs, concentrations up to 5 μM
# Procedure, shortened: as §1
# male CD1 Swiss mice = experiment: Murine air-pouch model of inflammation; type: in vivo, mouse; conditions: 0.2 mg/kg iv, 3 h before 2% carrageenan; vs positive control cohort, p < 0.01
# Procedure, shortened: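 Dorsal air pouch in 10–15-week-old male CD1 Swiss mice: 2 mL air sc, reinflated with 1.5 mL next day. Test compound (0.02 or 0.20 mg/kg) in PEG400:DMF:saline 20:20:80, or vehicle, was given iv by tail vein, n = 5 per cohort. After 3 h, 1 mL PBS or 2% carrageenan in PBS was injected into the pouch. Pouch fluid plus a 2 mL PBS wash was collected 4 h later; cells were counted by trypan blue on a hemocytometer. Student's t-test vs carrageenan/vehicle cohort.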
# CXCR2 [3] = biological target: T1, CXCR2; experiment: CXCR2 cell surface expression by flow cytometry in HEK293 cells; type: cell-based; conditions: 10 μM, 60 min exposure
# Procedure, shortened: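 Stable HEK293-CXCR2 cells were pretreated with 1% DMSO vehicle or test compound for 60 min; untransfected HEK293 served as negative isotype control. Cells were stained with PE-conjugated anti-human CXCR2 mouse monoclonal (1:100) at 4 °C for 60 min, washed, and fixed in 2% formaldehyde/PBS. PE signal was quantified by flow cytometry; data representative of three independent experiments.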
structure (smiles),measurement,setting,value
"O=C(Nc1ccc(F)cc1)c1ccc(SCc2ccccc2B(O)O)nc1 [Compound 7, 2-((5-(4-Fluorophenylcarbamoyl)pyridin-2-ylthio)methyl)phenylboronic acid]","competition of [125I]-CXCL8 binding to CXCR2 membranes, in words",CXCR2 [1],failed to compete
same,"competition of [125I]-CXCL8 binding to CXCR2 membranes, in words",CXCR2 [1]; listed as SX-517,unable to compete
same,"effect on CXCL8-stimulated Ca2+ flux, in words",CXCR1 and CXCR2,completely eliminate
same,IC50,"PAF-induced Ca2+ flux; Homo sapiens, read-out: IC50, PAF-induced Ca2+ flux",> 5 µM
same,"effect on PAF-induced Ca2+ flux, in words",PAF-induced Ca2+ flux,failed to inhibit; also recorded: no inhibition
same,"effect on PAF-induced Ca2+ flux, in words",PAF-induced Ca2+ flux; listed as SX-517,no effect
same,IC50,"C5a-induced Ca2+ flux; Homo sapiens, read-out: IC50, C5a-induced Ca2+ flux",> 5 µM
same,"effect on C5a-induced Ca2+ flux, in words",C5a-induced Ca2+ flux,failed to inhibit; also recorded: no inhibition
same,"effect on C5a-induced Ca2+ flux, in words",C5a-induced Ca2+ flux; listed as SX-517,no effect
same,"effect on CXCL8-induced ERK1/2 phosphorylation, in words",[2],completely blocked; also recorded: directly antagonized
same,"effect on CXCL8-induced ERK1/2 phosphorylation, in words",[2]; listed as SX-517,antagonized
same,IC50,"fMLF-induced Ca2+ flux; Homo sapiens, read-out: IC50, fMLF-induced Ca2+ flux",> 5 µM
same,"effect on fMLF-induced Ca2+ flux, in words",fMLF-induced Ca2+ flux,failed to inhibit; also recorded: no inhibition
same,"effect on fMLF-induced Ca2+ flux, in words",fMLF-induced Ca2+ flux; listed as SX-517,no effect
same,"total cell count in inflammatory pouch infiltrate, in words",male CD1 Swiss mice,significant reduction; also recorded: significantly reduced
same,"effect on cell surface expression of CXCR2, in words",CXCR2 [3],did not significantly alter
